Measurements pooled from the literature.
Protocols differ between the studies behind these lines.
Medium: plasma

| SMILES | host | route | dose | notes | measurement | value |
| --- | --- | --- | --- | --- | --- | --- |
| C=CC(=O)N1CCC([C@@H]2CCNc3c(C(N)=O)c(-c4ccc(Oc5ccccc5)cc4)nn32)CC1 | Sprague-Dawley rat | oral | 16 mg/kg |  | MRT(0-inf) | 3.93 h |
| C[C@H]1Oc2cc(cnc2N)-c2c(nn(C)c2C#N)CN(C)C(=O)c2ccc(F)cc21 | male Sprague-Dawley rat | oral | 5 mg/kg | single dose | MRT(0-t) | 6.6 h |
| COc1nc(-c2cccc(-c3ccccc3)c2C)ccc1CNCCNC(=O)CCCCCCCCCCC(=O)N1CCN(CCNC(=O)c2cc3c(=O)n4cccc(C)c4nc3n(CCc3cccs3)c2=N)CC1 | male Sprague-Dawley rat | intravenous | 2 mg/kg |  | MRT(0-t) | 4.8 h |
| COc1ccc(-c2coc3cc(O)cc(O)c3c2=O)cc1 | rat | intravenous | 2 mg/kg |  | MRT | 0.27 h |
| Nc1ccn([C@@H]2O[C@H](CO)[C@@H](O)C2(F)F)c(=O)n1 | male Sprague-Dawley rat | intraperitoneal | 5 mg/kg |  | MRT(0-inf) | 0.88 h |
| C[C@@]12C[C@@]3(O)O[C@@H](O1)[C@]1(COC(=O)c4ccccc4)[C@H]3C[C@@]12O[C@@H]1O[C@H](CO)[C@@H](O)[C@H](O)[C@H]1O | male Sprague-Dawley rat | oral | 80 mg/kg |  | MRT(0-inf) | 10.9 h |
| CC[C@@H]([C@H](C)O)n1ncn(-c2ccc(N3CCN(c4ccc(OC[C@@H]5CO[C@@](Cn6cncn6)(c6ccc(F)cc6F)C5)cc4)CC3)cc2)c1=O | Sprague-Dawley rat | oral | 40 mg/kg |  | MRT(0-inf) | 22.1 h |
| COc1ccc(N(Cc2csc(-c3ccccc3)n2)C(=O)CCCCCC(=O)NO)cc1 | female Sprague-Dawley rat | oral | 30 mg/kg |  | MRT | 3.18 h |
| O=C1CCC(N2Cc3cc(C4CCN(Cc5ccccc5)CC4)ccc3C2=O)C(=O)N1 (centres unmarked) | male Sprague-Dawley rat | oral | 3 mg/kg |  | MRT(0-t) | 3 h |
| C[C@H]1[C@@H](O)O[C@@H]2O[C@@]3(C)CC[C@H]4[C@H](C)CC[C@@H]1[C@@]24OO3 | male Sprague-Dawley rat | oral | 10 mg/kg |  | MRT(0-inf) | 2.97 h |
| CONC(=O)c1cccc2c1cc(C)n2-c1nc2c(c(NCc3ccccc3)n1)CCCN2 | male Sprague-Dawley rat | intravenous | 1 mg/kg | single dose | MRT | 3.6 h |
| COc1cc(-c2cc(C(C)=O)n3ccccc23)c(OC)cc1Cn1ccnc1 | male Sprague-Dawley rat | intravenous | 5 mg/kg |  | MRT(0-t) | 1.14 h |
| Cn1c(=O)c2[nH]cnc2n(C)c1=O | male Sprague-Dawley rat | intravenous | 22.5 mg/kg |  | MRT(0-inf) | 3.69 h |
| CCOc1c([C@H](C)n2nc(C)c3c(N)ncnc32)cc(Cl)c(F)c1[C@@H]1CNC(=O)C1 | male Sprague-Dawley rat | oral | 2 mg/kg | single dose | MRT(0-t) | 7.67 h |
